A short description of test [1]: Effect on reversal of [3H]- VBL accumulation in MDA-435/LCC6 (Pgp-negative) cells. Format: functional. The note with it: Homo sapiens. The method, boiled down: (§1)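 Test compound at five concentrations was added with DOX (4 μM) or [³H] VBL (5 nM) for 3 h, in triplicate. Cells were washed in ice-cold 0.15 M NaCl. DOX was measured fluorometrically after TCA extraction and VBL by scintillation, both normalized to cell number. Pgp-specific EC50 values were corrected for these effects.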

Test [2] has as its system Breast cancer cell line. Put plainly: Ratio of effect of compound on DOX accumulation (antiPgp activity) to its intrinsic cellular toxicity;. Format: functional, Homo sapiens. The method, boiled down: (§2)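 Ratio IC50/EC50 of crystal violet cytotoxicity (5-day exposure) IC50 to the EC50 for DOX or [³H] VBL accumulation (3 h, 4 μM DOX or 5 nM VBL) in MDA435/LCC6 and MDA435/LCC6^MDR1 cells. Where no IC50 was reached, the highest non-toxic concentration tested, limited by solubility, was used.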

A short description of test [3]: Effect on reversal of DOX accumulation in MDA-435/LCC6 (Pgp-negative) cells. Format: functional. The conditions noted are these: Homo sapiens. A digest of the protocol:
as §1

A short description of test [4]: Potency relative to progesterone in reversing of DOX accumulation in MDA-435/LCC6 (Pgp-negative) cells. Format: functional, Homo sapiens. A digest of the protocol:
as §1

Test [5] deals with Breast cancer cell line. Briefly: Potency relative to progesterone in reducing the difference in reversing of [3H]VBL accumulation between MDA-435/LCC6 and MDA-435/LCC6-MDRI cells. Format: functional, Homo sapiens. A digest of the protocol: (§3)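 They were then given test compound at five concentrations plus DOX (4 μM) or [³H] VBL (5 nM) for 3 h, in triplicate, and washed with ice-cold 0.15 M NaCl. DOX was extracted in 20% TCA and read by fluorescence (ex 500/em 580 nm); VBL was counted by scintillation. Values were corrected for cell number. EC50 is the concentration halving the accumulation difference between the two lines, interpolated from dose-response curves. […] Mean ± SE, ≥3 experiments.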

The test system of test [6] is Breast cancer cell line. Put plainly: Ratio of effect of compound on VBL accumulation (antiPgp activity) to its intrinsic cellular toxicity;. The format is functional, Homo sapiens.
In test [7] the test system is Breast cancer cell line. Put plainly: Potency relative to progesterone in reducing the difference in reversal of DOX accumulation between MDA-435/LCC6 and MDA-435/LCC6-MDRI cells. The format is functional, Homo sapiens. A digest of the protocol:
as §3

Test [8] is described as follows: Growth inhibitory activity on MDA-435/LCC6-MDRI ([…]) human breast cancer cells. Format: functional, cell-based. The note with it: Cancer cell lines. A digest of the protocol: (§4)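 MDA435/LCC6 (Pgp-negative) and MDA435/LCC6^MDR1 (Pgp-positive) cells were plated 24 h, then exposed 5 days to test agents at a range of concentrations in growth medium. Cells were fixed and stained with 0.5% crystal violet in 25% methanol, and dye was eluted in 0.1 M sodium citrate/25% methanol and read at 540 nm. […] Mean ± SE, ≥3 experiments.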

Test [9] concerns Breast cancer cell line. Put plainly: Concentration that reduces difference in reversal of [3H]VBL accumulation between MDA-435/LCC6 and MDA-435/LCC6-MDRI cells by 50%. The format is functional, cell-based. The conditions noted are these: Homo sapiens. A digest of the protocol: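 They were then given test compound at five concentrations plus DOX (4 μM) or [³H] VBL (5 nM) for 3 h, in triplicate, and washed with ice-cold 0.15 M NaCl. Values were corrected for cell number. EC50 is the concentration halving the accumulation difference between the two lines, interpolated from dose-response curves. Mean ± SE, ≥3 experiments.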

Test [10] deals with Breast cancer cell line. Briefly: To estimate the extent of resistance conferred by Pgp, the ratio of IC50 in MDA-435/LCC6-MDR1 and MDA-435/LCC6 cells (relative resistance of Pgp-positive cells) was used. Format: functional, Homo sapiens. A digest of the protocol:
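Retrovirally MDR1-transduced MDA435/LCC6^MDR1 and parental MDA435/LCC6 cells, 24 h after plating, exposed 5 days to graded agent concentrations. Fixed/stained with 0.5% crystal violet in 25% methanol, dye extracted in 0.1 M sodium citrate/25% methanol, A540. IC50 = concentration halving cell density versus untreated, interpolated.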

A short description of test [11]: Potency relative to progesterone in reversing of [3H]- VBL accumulation in MDA-435/LCC6 (Pgp-negative) cells. Format: functional, Homo sapiens. The method, boiled down: as §1
Test [12] relates to Breast cancer cell line. Briefly: Concentration that reduces the difference in reversal of DOX accumulation between MDA-435/LCC6 and MDA-435/LCC6-MDRI cells by 50%. The format is functional, cell-based. The note with it: Homo sapiens. The method, boiled down:
as §3

A short description of test [13]: Growth inhibitory activity on MDA-435/LCC6 ([…]) human breast cancer cells. The note with it: Cancer cell lines. The format is functional, cell-based. A digest of the protocol: as §4
Test [14] addresses ATP-dependent translocase ABCB1 (Homo sapiens, UniProt P08183). Put plainly: TP_TRANSPORTER: reversal of Vinblastine accumulation (Vinblastine: 0.005 uM) in MDA435/LCC6 MDR1 cells. The format is functional, cell-based, MDA-MB-435/LCC6 MDR1. A digest of the protocol: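 VBL (5 nM) with test compound at five concentrations, in triplicate. Cells were rinsed with ice-cold 0.15 M NaCl and PBS, dried, trypsinized, and counted by scintillation; accumulation was corrected for cell number.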

For test [15], the system named is Breast cancer cell line. Briefly: Ratio of effect of compound on VBL accumulation (antiPgp activity) to its intrinsic cellular toxicity. Format: functional, Homo sapiens. A digest of the protocol: as §2
The nature of test [16]: Growth inhibitory activity on MDA-435/LCC6-MDRI ([…]) human breast cancer cells. Format: functional, cell-based. The note with it: Cancer cell lines. A digest of the protocol:
(§5)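 Cells exposed 24 h after plating to test agents at several concentrations for 5 days. Crystal violet (0.5% in 25% methanol) fix/stain, dye extracted in 0.1 M sodium citrate/25% methanol, absorbance at 540 nm as percent of untreated controls.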

The nature of test [17]: Potency relative to progesterone in reversing of DOX accumulation in MDA-435/LCC6 (Pgp-negative)cells; Not determined. The format is functional, Homo sapiens.
Test [18] in a line: Growth inhibitory activity on MDA-435/LCC6 ([…]) human breast cancer cells. Format: functional, cell-based. The note with it: Cancer cell lines. A digest of the protocol: as §5
In test [19] the test system is Breast cancer cell line. Put plainly: Ratio of effect of compound on DOX accumulation (antiPgp activity) to its intrinsic cellular toxicity. Format: functional, Homo sapiens. A digest of the protocol:
as §2

In test [20] the test system is Breast cancer cell line. Put plainly: Concentration that reduces the difference in reversal of DOX accumulation between MDA-435/LCC6 and MDA-435/LCC6-MDRI cells by 50%. The format is functional, cell-based. The conditions noted are these: Homo sapiens. A digest of the protocol:
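Ice-cold NaCl wash, overnight 20% TCA extraction at 4 °C in dark, fluorescence ex 500/em 580 nm against DOX standard curve, normalized to cell number.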

Molecules are shown by their SMILES.

Data on eight molecules can be found in ChEMBL document CHEMBL1135805 (J Med Chem, 2002).

ATP-dependent translocase ABCB1, sequence (P08183 whole entry): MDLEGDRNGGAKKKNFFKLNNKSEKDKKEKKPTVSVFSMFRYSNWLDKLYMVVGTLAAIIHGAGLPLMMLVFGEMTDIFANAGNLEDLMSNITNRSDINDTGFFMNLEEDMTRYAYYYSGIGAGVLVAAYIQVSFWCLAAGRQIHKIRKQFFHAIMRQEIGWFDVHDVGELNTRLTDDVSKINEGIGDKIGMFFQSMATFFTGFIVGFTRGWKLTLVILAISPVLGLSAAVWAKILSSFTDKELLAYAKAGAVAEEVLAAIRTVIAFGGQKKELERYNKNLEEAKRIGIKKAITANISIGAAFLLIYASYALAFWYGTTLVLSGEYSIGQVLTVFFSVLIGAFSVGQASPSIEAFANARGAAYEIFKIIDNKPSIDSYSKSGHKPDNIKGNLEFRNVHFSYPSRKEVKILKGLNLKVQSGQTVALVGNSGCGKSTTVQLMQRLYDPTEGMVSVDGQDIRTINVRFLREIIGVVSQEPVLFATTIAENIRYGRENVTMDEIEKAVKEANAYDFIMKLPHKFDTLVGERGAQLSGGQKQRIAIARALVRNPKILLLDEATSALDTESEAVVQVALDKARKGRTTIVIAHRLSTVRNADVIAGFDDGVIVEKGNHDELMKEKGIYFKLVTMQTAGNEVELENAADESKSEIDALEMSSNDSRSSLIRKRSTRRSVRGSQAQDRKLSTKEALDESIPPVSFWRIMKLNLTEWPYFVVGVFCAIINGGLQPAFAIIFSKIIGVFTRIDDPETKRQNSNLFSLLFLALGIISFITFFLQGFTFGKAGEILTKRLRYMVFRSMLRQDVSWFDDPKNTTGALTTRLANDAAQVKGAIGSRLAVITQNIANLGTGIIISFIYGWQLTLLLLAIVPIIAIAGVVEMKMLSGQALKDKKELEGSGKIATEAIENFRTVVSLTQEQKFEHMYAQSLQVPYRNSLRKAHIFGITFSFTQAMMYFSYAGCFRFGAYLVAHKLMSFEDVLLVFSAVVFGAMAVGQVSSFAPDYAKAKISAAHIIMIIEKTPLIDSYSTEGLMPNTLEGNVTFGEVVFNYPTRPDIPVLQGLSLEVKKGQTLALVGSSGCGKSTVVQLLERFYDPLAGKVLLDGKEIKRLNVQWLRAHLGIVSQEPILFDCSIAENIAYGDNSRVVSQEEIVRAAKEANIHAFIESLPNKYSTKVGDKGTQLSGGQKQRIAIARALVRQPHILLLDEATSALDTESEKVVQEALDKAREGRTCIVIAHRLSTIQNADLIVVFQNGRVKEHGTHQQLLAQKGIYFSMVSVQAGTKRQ

By EC50 is commonly meant the concentration at which the effect is half-maximal. What is called IC50 is the concentration needed to halve the response being measured. With `CC(=O)[C@H]1CCC2C3C(CC[C@@]21C)[C@@]1(C)CCC(=O)C=C1C[C@H]3Sc1ccc(NC(=O)NS(=O)(=O)c2ccc(C)cc2)cc1` (stereo partly drawn), the EC50 in test [1] was determined as 33.4 µM; in test [3], 37 µM; in test [9], 34.8 µM; in [12], 14.7 µM. Also, the Ratio in test [2] was determined as 0.6; in test [6] it was 0.7. The Relative potency came out at 1.1 in test [4], 0.5 in test [5], 1.5 in test [7] and 0.6 in test [11]. In addition, the values for the half-inhibitory concentration (IC50) in test [8] and in test [13] were 38.2 µM and 22.1 µM, respectively. Also, the Relative resistance in test [10] is reported as 1.7.

Consider `CC(=O)C1CCC2C3C(CC[C@]12C)[C@@]1(C)CCC(=O)C=C1C[C@H]3Sc1ccc(NC(=O)NCCCl)cc1` (stereo partly drawn), for which the EC50 in test [1] was 0.9 µM; in test [3], 0.7 µM; in test [9], 0.8 µM; in [12] it was 0.6 µM. Also, the Ratio in [2] is given as 3.2; in test [6] it was 3.6. For the same molecule, the Relative potency is 60.2 in test [4], 22.5 in [5], 40.5 in test [7] and 23.5 in [11]. Besides, the IC50 in test [8] was 7.3 µM; in test [13], 3.2 µM. Further, in test [10], the Relative resistance is 2.2.

For `CC(=O)C1CC[C@H]2[C@@H]3[C@H](Sc4ccc(NC(=O)N[C@H](C)c5ccccc5)cc4)CC4=CC(=O)CC[C@]4(C)[C@H]3CC[C@]12C` (stereo partly drawn), the half-maximal effective concentration (EC50) in test [14] was 0.7 µM.

For the molecule `CCNC(=O)Nc1ccc(S[C@@H]2CC3=CC(=O)CC[C@]3(C)C3CC[C@]4(C)C(C(C)=O)CCC4C32)cc1` (stereo partly drawn), the EC50 in [1] stood at 1.5 µM; in test [3], 1 µM; in test [9], 1.3 µM; in [12], 0.7 µM. For the same molecule, the Ratio in [15] is recorded as over 13.3; in test [2] it was over 20. The Relative potency came out at 14.2 in [5], 31.3 in test [7], 14 in test [11] and 42.7 in test [17]. The IC50 in test [16] and in test [18] was over 20 µM in each case.

For the molecule `CC(=O)[C@H]1CCC2C3C(CC[C@@]21C)[C@@]1(C)CCC(=O)C=C1C[C@H]3Sc1ccc(NC(=O)N[C@H](C)c2ccccc2)cc1` (stereo partly drawn), the EC50 in test [1] is 0.7 µM; in test [3] it was 0.9 µM; in test [9] it was 0.8 µM; in test [12], 0.6 µM. Further, the Ratio in test [15] is over 28.6; in test [19], over 22.2. The Relative potency in [4] turned out to be 44.8; in [5], 24.5; in [7], 37.2; in test [11], 28.2. For the same molecule, the IC50 in test [16] and in [18] was over 20 µM each time.

Consider `COc1ccc(CCN(C)CCCC(C#N)(c2ccc(OC)c(OC)c2)C(C)C)cc1OC` (stereo not drawn), for which the EC50 in test [3] came out at 4.1 µM; in test [9], 1.2 µM; in test [12], 2.4 µM. The 50% inhibitory concentration (IC50) in test [8] was 63.4 µM; in [13], 65.8 µM.

For the molecule `C/C=C/C[C@@H](C)[C@@H](O)[C@H]1C(=O)N[C@@H](CC)C(=O)N(C)CC(=O)N(C)[C@@H](CC(C)C)C(=O)N[C@@H](C(C)C)C(=O)N(C)[C@@H](CC(C)C)C(=O)N[C@@H](C)C(=O)N[C@H](C)C(=O)N(C)[C@@H](CC(C)C)C(=O)N(C)[C@@H](CC(C)C)C(=O)N(C)[C@@H](C(C)C)C(=O)N1C` [CYCLOSPORINE], in test [12], the EC50 was 0.5 µM.

Take `CC(=O)[C@H]1CC[C@H]2[C@@H]3CCC4=CC(=O)CC[C@]4(C)[C@H]3CC[C@]12C` [PROGESTERONE]: the EC50 was determined as 21 µM in test [1], 42.2 µM in test [3], 18.7 µM in test [9] and 22.3 µM in test [20]. Besides, the results for the IC50 in test [8] and in test [13] were 36.4 µM and 27.4 µM, respectively.
